Values joined by “and” are separate entries in the source; they are usually repeats but may differ in a detail not shown here. Equal values may be shown once.
Tested on: Fibroblast
Experiment: Multiplex assay against human fibroblast
Type: toxicity, cell-based
Conditions: 10 µM, compound concentration 10 uM
Summary of the method: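 Phenotypes for tubulin, mitochondrial mass and membrane permeability are expressed as per cents of healthy-nucleus cells. Cells were stained live at seeding with Hoechst33342, BioTracker Green Microtubule Cytoskeleton Dye, MitoTracker Red and Annexin V Alexa Fluor 680, then imaged after compound addition on a CQ1 microscope at 37°C and 5% CO2. Machine-learning gating in CellPathfinder separated Hoechst high-intensity objects from normal cells, divided normal cells by nuclear state (healthy, pyknosed, fragmented) and divided pyknosed cells into mitotic or apoptotic.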

Structure (SMILES): CNCc1ccccc1-c1csc([C@H](C)Nc2nc(C)nc3cc(OC)c(OC)cc23)c1 [BAY-294]
- Population Apoptotic (%) (12 h, replicate 1): 43% and 56% and 82%
- Population Fragmented Nuclei (%) (12 h, replicate 1): 26% and 31% and 27%
- Population Membrane Permeable-Phenotype (%) (12 h, replicate 1): 18% and 34% and 33%
- Population Normal (%) (12 h, replicate 1): 70% and 93% and 84%
- Population Pyknosed Nuclei (%) (12 h, replicate 1): 25% and 52% and 62%
- Population Tubulin-Different-Phenotype (%) (12 h, replicate 1): 34% and 69% and 83%
- Population Apoptotic (%) (12 h, replicate 2): 78% and 55% and 57%
- Population Fragmented Nuclei (%) (12 h, replicate 2): 54% and 37% and 46%
- Population Hoechst High Intensity Objects (%) (12 h, replicate 2): 27% and 35% and 55%
- Population Mitotic Cells (%) (12 h, replicate 2): 21% and 45% and 42%
- Population Normal (%) (12 h, replicate 2): 72% and 64% and 44%
- Population Pyknosed Nuclei (%) (12 h, replicate 2): 31% and 19% and 30%
- Population Tubulin-Different-Phenotype (%) (12 h, replicate 2): 77% and 56% and 100%
- Population Apoptotic (%) (24 h, replicate 1): 54% and 89%
- Population Fragmented Nuclei (%) (24 h, replicate 1): 17% and 38% and 29%
- Population Hoechst High Intensity Objects (%) (24 h, replicate 1): 41% and 14% and 31%
- Population Normal (%) (24 h, replicate 1): 58% and 85% and 68%
- Population Pyknosed Nuclei (%) (24 h, replicate 1): 32% and 54% and 49%
- Population Tubulin-Different-Phenotype (%) (24 h, replicate 1): 31% and 43% and 83%
- Population Apoptotic (%) (24 h, replicate 2): 31% and 93% and 78%
- Population Fragmented Nuclei (%) (24 h, replicate 2): 33% and 60% and 52%
- Population Hoechst High Intensity Objects (%) (24 h, replicate 2): 37% and 38% and 54%
- Population Normal (%) (24 h, replicate 2): 62% and 61% and 45%
- Population Pyknosed Nuclei (%) (24 h, replicate 2): 29% and 33% and 27%
- Population Apoptotic (%) (48 h, replicate 1): 75%
- Population Fragmented Nuclei (%) (48 h, replicate 1): 40%
- Population Healthy Nuclei (%) (48 h, replicate 1): 44%
- Population Hoechst High Intensity Objects (%) (48 h, replicate 1): 35%
- Population Membrane Permeable-Phenotype (%) (48 h, replicate 1): 43%
- Population Mitochondria Different-Phenotype (%) (48 h, replicate 1): 52%
- Population Mitotic Cells (%) (48 h, replicate 1): 25%
- Population Normal (%) (48 h, replicate 1): 64%
- Population Pyknosed Nuclei (%) (48 h, replicate 1): 15%
- Population Tubulin-Different-Phenotype (%) (48 h, replicate 1): 65%
- Population Apoptotic (%) (48 h, replicate 2): 100%
- Population Fragmented Nuclei (%) (48 h, replicate 2): 84%
- Population Healthy Nuclei (%) (48 h, replicate 2): 8%
- Population Hoechst High Intensity Objects (%) (48 h, replicate 2): 31%
- Population Membrane Permeable-Phenotype (%) (48 h, replicate 2): 0%
- Population Mitochondria Different-Phenotype (%) (48 h, replicate 2): 100%
- Population Mitotic Cells (%) (48 h, replicate 2): 0%
- Population Normal (%) (48 h, replicate 2): 68%
- Population Pyknosed Nuclei (%) (48 h, replicate 2): 7%
- Population Tubulin-Different-Phenotype (%) (48 h, replicate 2): 0%

Structure (SMILES): CN(C)c1ncnc(-c2ccc3nc(Nc4cc(CN5CCN(C(=O)CC(F)(F)F)CC5)ccn4)[nH]c3c2)c1Cl [BAY-440]
- Population Apoptotic (%) (12 h, replicate 1): 72% and 67%
- Population Fragmented Nuclei (%) (12 h, replicate 1): 31% and 20%
- Population Healthy Nuclei (%) (12 h, replicate 1): 51% and 62%
- Population Hoechst High Intensity Objects (%) (12 h, replicate 1): 10% and 13%
- Population Membrane Permeable-Phenotype (%) (12 h, replicate 1): 29% and 17%
- Population Mitochondria Different-Phenotype (%) (12 h, replicate 1): 6% and 3%
- Population Mitotic Cells (%) (12 h, replicate 1): 27% and 32%
- Population Normal (%) (12 h, replicate 1): 89% and 86%
- Population Pyknosed Nuclei (%) (12 h, replicate 1): 17%
- Total Cell Count (12 h, replicate 1): 282 and 187
- Population Apoptotic (%) (12 h, replicate 2): 83% and 50%
- Population Fragmented Nuclei (%) (12 h, replicate 2): 48% and 40%
- Population Healthy Nuclei (%) (12 h, replicate 2): 41% and 50%
- Population Hoechst High Intensity Objects (%) (12 h, replicate 2): 24% and 35%
- Population Membrane Permeable-Phenotype (%) (12 h, replicate 2): 25% and 18%
- Population Mitochondria Different-Phenotype (%) (12 h, replicate 2): 33% and 18%
- Population Normal (%) (12 h, replicate 2): 75% and 64%
- Population Pyknosed Nuclei (%) (12 h, replicate 2): 10% and 9%
- Population Tubulin-Different-Phenotype (%) (12 h, replicate 2): 50% and 86%
- Total Cell Count (12 h, replicate 2): 77 and 68
- Population Apoptotic (%) (24 h, replicate 1): 58% and 50%
- Population Fragmented Nuclei (%) (24 h, replicate 1): 31% and 22%
- Population Healthy Nuclei (%) (24 h, replicate 1): 55% and 67%
- Population Hoechst High Intensity Objects (%) (24 h, replicate 1): 14% and 11%
- Population Membrane Permeable-Phenotype (%) (24 h, replicate 1): 18% and 10%
- Population Mitochondria Different-Phenotype (%) (24 h, replicate 1): 7% and 0%
- Population Mitotic Cells (%) (24 h, replicate 1): 41% and 50%
- Population Normal (%) (24 h, replicate 1): 85% and 88%
- Population Pyknosed Nuclei (%) (24 h, replicate 1): 12% and 10%
- Total Cell Count (24 h, replicate 1): 290 and 193
- Population Apoptotic (%) (24 h, replicate 2): 75% and 37%
- Population Fragmented Nuclei (%) (24 h, replicate 2): 52% and 48%
- Population Healthy Nuclei (%) (24 h, replicate 2): 39% and 32%
- Population Hoechst High Intensity Objects (%) (24 h, replicate 2): 37% and 36%
- Population Membrane Permeable-Phenotype (%) (24 h, replicate 2): 22% and 14%
- Population Mitotic Cells (%) (24 h, replicate 2): 25% and 62%
- Population Normal (%) (24 h, replicate 2): 62% and 63%
- Population Pyknosed Nuclei (%) (24 h, replicate 2): 8% and 18%
- Total Cell Count (24 h, replicate 2): 74 and 68

Structure (SMILES): COc1ccc(Oc2cc(NCCC(F)(F)F)c3ncc(-c4ccc(C(=O)NC5CC5)c(C)c4)n3n2)c(F)c1F [BAY-1217389]
- Population Apoptotic (%) (12 h, replicate 1): 63% and 54%
- Population Fragmented Nuclei (%) (12 h, replicate 1): 28% and 27%
- Population Healthy Nuclei (%) (12 h, replicate 1): 48% and 59%
- Population Hoechst High Intensity Objects (%) (12 h, replicate 1): 18% and 14%
- Population Membrane Permeable-Phenotype (%) (12 h, replicate 1): 18% and 15%
- Population Mitotic Cells (%) (12 h, replicate 1): 36% and 45%
- Population Normal (%) (12 h, replicate 1): 81% and 85%
- Population Pyknosed Nuclei (%) (12 h, replicate 1): 23% and 12%
- Population Tubulin-Different-Phenotype (%) (12 h, replicate 1): 45% and 31%
- Total Cell Count (12 h, replicate 1): 203 and 339
- Population Apoptotic (%) (12 h, replicate 2): 65% and 22%
- Population Fragmented Nuclei (%) (12 h, replicate 2): 35% and 55%
- Population Healthy Nuclei (%) (12 h, replicate 2): 33% and 28%
- Population Hoechst High Intensity Objects (%) (12 h, replicate 2): 23% and 34%
- Population Membrane Permeable-Phenotype (%) (12 h, replicate 2): 20%
- Population Mitochondria Different-Phenotype (%) (12 h, replicate 2): 34% and 18%
- Population Mitotic Cells (%) (12 h, replicate 2): 35% and 77%
- Population Normal (%) (12 h, replicate 2): 76% and 65%
- Population Pyknosed Nuclei (%) (12 h, replicate 2): 30% and 16%
- Population Tubulin-Different-Phenotype (%) (12 h, replicate 2): 38% and 50%
- Total Cell Count (12 h, replicate 2): 170 and 86
- Population Apoptotic (%) (24 h, replicate 1): 77% and 48%
- Population Fragmented Nuclei (%) (24 h, replicate 1): 30% and 23%
- Population Healthy Nuclei (%) (24 h, replicate 1): 41% and 63%
- Population Hoechst High Intensity Objects (%) (24 h, replicate 1): 15% and 13%
- Population Membrane Permeable-Phenotype (%) (24 h, replicate 1): 12% and 8%
- Population Mitotic Cells (%) (24 h, replicate 1): 22% and 51%
- Population Normal (%) (24 h, replicate 1): 84% and 86%
- Population Pyknosed Nuclei (%) (24 h, replicate 1): 27% and 13%
- Population Tubulin-Different-Phenotype (%) (24 h, replicate 1): 59% and 27%
- Total Cell Count (24 h, replicate 1): 211 and 319
- Population Fragmented Nuclei (%) (24 h, replicate 2): 54% and 47%
- Population Healthy Nuclei (%) (24 h, replicate 2): 20% and 36%
- Population Hoechst High Intensity Objects (%) (24 h, replicate 2): 19% and 30%
- Population Membrane Permeable-Phenotype (%) (24 h, replicate 2): 18% and 19%
- Population Mitochondria Different-Phenotype (%) (24 h, replicate 2): 18% and 23%
- Population Mitotic Cells (%) (24 h, replicate 2): 32% and 88%
- Population Normal (%) (24 h, replicate 2): 80% and 69%
- Population Pyknosed Nuclei (%) (24 h, replicate 2): 24% and 15%
- Population Tubulin-Different-Phenotype (%) (24 h, replicate 2): 29% and 52%
